# Assay results: PubChem BioAssay AID463079 (The Scripps Research Institute Molecular Screening Center, 2010)
# Among all 330,000 compounds or so, about 2,000 (0.61%) were called active. The entries come from a sample that favours actives as a whole. Values without a mark were called inactive.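 Rule for the calls: active = inhibition above that plate's mean sample inhibition plus 3 SD (cut at about 26% in these data); inactive = the rest.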
# Assay: nonselective Gq signaling inhibition in CHO cells – cell-based, fluorescence, Fluo-8 calcium dye, counter-screen for OX1R antagonist project, primary screen (AID 463079);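 note: 0% = ATP-challenged DMSO wells and 100% = DMSO wells without ATP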
# Settings: parental CHO-K1, ATP-induced calcium, Fluo-8 fluorescence; at 5.6 µM; active compounds read high
# Outline: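 Assay system: untransfected parental CHO cell line. Also added: ATP agonist challenge. Dosing: one dose, 5.6 µM nominal. Measured by: Fluo-8 fluorescence. Read-out: % inhibition. Benchmarks: ATP wells versus no-ATP DMSO wells. Repeats: no replicates.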
row,Structure (SMILES),inhibition
1,CCCCCCCNC(=O)C1(CC2CC(c3cccc(Br)c3)=NO2)CCN(C(=O)c2cc(OCC)c(OCC)c(OCC)c2)CC1 (centres undefined),-43.7%
2,O=C1c2ccccc2C(=O)N1CCC#Cc1ccc2cc(C3(O)CCCCC3)oc(=O)c2c1,-14.2%
3,CCOc1ccc(C(=O)Nc2cccc(-c3ccc4nncn4n3)c2)cc1,-7.65%
4,CCOC(=O)c1ccc(NC(=O)Cn2cnc3cc(C)c(C)cc32)cc1,56.1% (active)
5,O=C1C=C(c2cccc(Cl)c2)C[C@@H](c2ccc(F)cc2)C1,-24%
6,CC(=O)N(O)CCCCCNC(=O)CCC(=O)N(O)CCCCCNC(=O)CCC(=O)N(O)CCCCCNC(=O)CCC(=O)O,-0.82%
7,COc1cc(F)c(C2=CC(=O)CC(C)(C)C2)cc1F,-13.2%
8,CCCCN1C(=O)C(=O)N(CC(=O)Nc2cccc(C(C)=O)c2)C1=O,-9.38%
9,CCN(CC)S(=O)(=O)c1ccc(N(C)Cc2ccc(C(F)(F)F)cc2)nc1,43.6% (active)
10,CC(C)c1nnc(NC(=O)COC(=O)/C=C/c2ccc([N+](=O)[O-])cc2)s1,-9.22%
11,c1ccc2c(c1)OCC(CNc1ncnc3nc[nH]c13)O2 (centres undefined),76% (active)
12,COc1cccc(-c2coc3cc4oc(=O)c(CC(=O)O)c(C)c4cc23)c1,1.98%
13,CC(=O)Nc1ccc(S(=O)(=O)Oc2ccc(/C=N/N=C3/NC(=O)C(CC(=O)O)S3)cc2)cc1 (centres undefined),-3.01%
14,Cc1ccccc1C(=O)NC(=S)NC1CC1,-11.8%
15,COc1ccc(-n2c(C)cc(C(=O)CSc3nnc(-c4cccs4)o3)c2C)cc1,40.8% (active)
16,COc1cccc(CNc2nc(C(F)(F)F)nc3ccccc23)c1,-21.9%
17,CCN(CC)c1ccc(/C=N/NC(=O)c2cnccn2)c(O)c1,43.5% (active)
18,CCOC(=O)CSc1nnc(CNc2ccc(F)cc2)o1,7.59%
19,CC1(C)CC[C@]2(C(=O)O)CC[C@]3(C)C(=CCC4[C@@]5(C)CC[C@H](O)C(C)(C)C5[C@H](O)C[C@]43C)[C@@H]2C1 (some centres undefined),-9.31%
20,Cc1nn(C)cc1/C=C1\CCC/C(=C\c2cn(C)nc2C)C1=O,1.91%
21,CN1CCC(=NNC(=O)CN(c2cccc(Cl)c2)S(C)(=O)=O)CC1,-9.11%
22,COc1ccc(NS(=O)(=O)c2cc(NC(=O)C3CCCCC3)ccc2N2CCOCC2)cc1,5.3%
23,CCN1/C(=C/c2ccc3ccc(C)cc3[n+]2CC)Sc2ccccc21,80.2% (active)

row,Structure (SMILES),inhibition
1,CC(NS(=O)(=O)c1ccccc1)c1n[nH]c(=S)n1-c1ccccc1 (centres undefined),9.34%
2,CCN(CC)C(=O)c1sc(NC(=O)c2ccco2)c(C#N)c1C,-6.79%
3,CCC1(c2ccccc2)NC(=O)N(CC(=O)Nc2ccccc2C(=O)NC2CCCC2)C1=O (centres undefined),-8.29%
4,C/C(=N/NC(=O)CC(=O)N/N=C(\C)c1ccc([N+](=O)[O-])cc1)c1ccc([N+](=O)[O-])cc1,-3.47%
5,Cc1cccn2cc(-c3cccc(S(=O)(=O)N4CCCCC4)c3)nc12,-20.2%
6,O=c1c2ccccc2nc2n1C(CSc1ccc(F)cc1)CN2 (centres undefined),-3.49%
7,CC(=O)NCC(=O)NC1CCCc2c1cnn2-c1ccccc1F (centres undefined),10.8%
8,COc1ccc(-c2cnc(SCCNC(=O)c3ccc4c(c3)OCO4)[nH]2)cc1,-9.72%
9,O=C(CO/N=C/c1ccccc1O)NNC(=O)c1ccccc1Cl,2.58%
10,Cc1cc(C)cc(OCC(=O)Nc2ccc(S(=O)(=O)Nc3ccccn3)cc2)c1,2.04%
11,C=CCSc1nnc(NC(=O)c2ccc(NC(C)=O)cc2)s1,-14.6%
12,CN(Cc1cccnc1)C(=O)c1cc(COc2ccc3ncccc3c2)on1,41.8% (active)
13,CC1CCN(C(NC(=O)c2ccco2)C(=O)c2ccccc2)CC1 (centres undefined),-6.97%
14,Cc1cc(C(F)F)n2nc(C(=O)Nc3ccc(S(=O)(=O)NC45CC6CC(CC(C6)C4)C5)cc3)nc2n1,-7.46%
15,O=C(O)c1ccccc1CSc1nc2ccccc2s1,-0.85%
16,CC(=O)Nc1ccc(S(=O)(=O)NCCC(=O)N2CCN(c3ccccc3Cl)CC2)cc1,-3.47%
17,COc1ccc(NC(=O)CSCc2ccc([N+](=O)[O-])cc2)cc1OC,-6.67%
18,CCC(=C/c1sc2ccc3ccccc3c2[n+]1C)/C=C1\Sc2ccc3ccccc3c2N1C,79.9% (active)
19,CN(c1ccccc1)c1ccc(/C=c2\s/c(=C(/C#N)C(=O)C(C)(C)C)n(Cc3ccco3)c2=O)cc1,47.5% (active)
20,O=C(Nc1ccc2c(c1)OCCO2)c1cnccn1,-2.07%
21,CC1(C)CC[C@@]2(C(=O)O)C(C1)C1=CCC3[C@@]4(C)CC[C@H](O)C(C)(C)C4CC[C@@]3(C)[C@]1(C)C[C@H]2O (some centres undefined),93.2% (active)
22,COc1cc(OC)c(-n2c(C)cc(C=O)c2C)cc1Cl,-12.5%
23,CN(C)c1ccc(C=C2C(=O)OC3(CCCC3)OC2=O)cc1,-4.66%

row,Structure (SMILES),inhibition
1,O=C(CNC(=O)c1ccc(Br)o1)NCC1CCCO1 (centres undefined),4.99%
2,COc1ccc(OC)c(C(C)NC(=S)Nc2ccc(S(=O)(=O)Nc3ncccn3)cc2)c1 (centres undefined),3.7%
3,Cc1ccc(O/C=C2\OC(=O)c3ccccc32)cc1,3.04%
4,Cc1cc(C)c2nc(SCC(=O)N(C)C3CCS(=O)(=O)C3)cc(C)c2c1 (centres undefined),-7.05%
5,CC(=O)c1c(C)[nH]c(C(=O)OCC(=O)Nc2c(C)cccc2C)c1C,-7.2%
6,Cc1occc(=O)c1OCc1ccc(F)cc1,-7.75%
7,COc1ccccc1N1CCN(C(=O)CSc2ncnc3c2cnn3-c2ccc(C)c(C)c2)CC1,-14.4%
8,COc1cc(/C=C2/SC(=S)N(Cc3ccccc3)C2=O)cc(OC)c1O,27.6%
9,CC1(C)C2CC[C@]3(C)C(CC=C4[C@@H]5C[C@@](C)(CO)CC[C@]5(C(=O)O)CC[C@]43C)[C@@]2(C)CC[C@@H]1O (some centres undefined),-1.46%
10,CCOC(=O)c1c(C)[nH]c(C(=O)COc2ccc3c(c2)OCO3)c1C,39.2% (active)
11,CCSc1nsc(NC(=O)Nc2cccc(C(C)=O)c2)n1,66.5% (active)
12,COC(=O)Nc1ncc(CN2CCCCC2)s1,0.87%
13,O=C(c1ccc(Br)o1)N1CCN(CCOc2ccccc2)CC1,-7.03%
14,CC1(C)Cc2c(cnn2-c2cccc(F)c2)C(NC(=O)c2cc[n+]([O-])cc2)C1 (centres undefined),-5.88%
15,Cc1cccc(NC(=O)c2ccc(S(=O)(=O)N(C)c3ccccc3)cc2)n1,-10.9%
16,Cc1ccc(OCC(=O)Nc2ccccc2C(=O)NC2CC2)cc1,-12.7%
17,COc1ccc(C(=O)NC2CCCc3c2cnn3-c2cccc(C)c2C)c(OC)n1 (centres undefined),40.4% (active)
18,O=C(/C=C/c1ccc2c(c1)OCCO2)c1ccc(O)cc1,3.62%
19,O=c1c2ccccc2nc2n1C(CSCc1cccc(C(F)(F)F)c1)CS2 (centres undefined),40.1% (active)
20,CCSc1nc(=S)n(CC)c(C)c1C(C)=O,-1.19%
21,CC[C@]12c3[nH]c4ccc(Cl)cc4c3CCN1C(=O)[C@@H](CC(=O)NCCN1CCOCC1)C[C@@H]2C(=O)N1CCN(C(=O)C2CC2)CC1,-12.4%
22,Cc1cc(C(=O)NC2CC(C)(C)Cc3c2cnn3-c2ccccc2)n[nH]1 (centres undefined),-10.2%
23,COc1cccc(CSc2nc3nc(C)cc(C)n3n2)c1,9.68%

row,Structure (SMILES),inhibition
1,COc1ccc(S(=O)(=O)N(C)CC(=O)N2CCCC2)cc1,0.64%
2,O=C(CC(O)(C(F)(F)F)C(F)(F)F)Nc1ccc(Cl)c(Cl)c1,72.5% (active)
3,Cc1nc(-c2ccc(F)cc2)c(CC(=O)Nc2cccc(S(=O)(=O)N3CCOCC3)c2)s1,-17.7%
4,Cc1cc(OC(=O)c2ccc(Cl)cc2)cc(=O)n1C,-3.96%
5,Cc1oc2c(F)c(F)c(F)c(F)c2c1S(=O)(=O)Nc1cccc(C(F)(F)F)c1,42.3% (active)
6,Cc1cc(Br)ccc1NC(=O)c1cnc(N2CCN(c3ccccn3)CC2)c2ccccc12,-29.1%
7,CCCN1C(=O)C(NS(=O)(=O)c2ccc(N)cc2)(C(F)(F)F)C(C(=O)OC)=C1C (centres undefined),-9.93%
8,CCN1/C(=C\c2ccc3ccccc3[n+]2CC)Sc2cc(C)ccc21,79.6% (active)
9,O=C(/C=C/c1ccc(F)cc1)Nc1cccc(S(=O)(=O)Nc2cccc(C(F)(F)F)c2)c1,-1.97%
10,Cc1n[nH]c(C)c1S(=O)(=O)N1CCCC(C(=O)NCC2COc3ccccc3O2)C1 (centres undefined),-6.84%
11,Oc1oc(-c2ccccc2Br)nc1/C=N/c1ccccn1,1.24%
12,COc1cc(OC)c2c(-c3cccc(-c4cccc(N)c4)c3)cc(=O)oc2c1,-15.7%
13,Cc1ccccc1OCC(=O)Nc1ccc(N2CCN(C(=O)C(C)C)CC2)c(Cl)c1,29.7% (active)
14,COC(=O)Cn1c(=NC(=O)c2cc(OC)c(OC)c(OC)c2)sc2cc(OC)ccc21,-4.35%
15,COc1cc2c(cc1OC)C(C(=O)NCc1ccco1)C1c3ccccc3CCN1C2=O (centres undefined),-23.7%
16,CCc1ccccc1NC(=O)c1ccc2c(c1)CCN2S(C)(=O)=O,-12.5%
17,COc1ccc(CCNC(=O)COc2ccc3c(c2)OCO3)cc1,-4.78%
18,CCCOC(=O)c1[nH]c2c(c1C)C(=O)CC(c1cccs1)C2 (centres undefined),-21.6%
19,OCCN(Cc1ccccc1)Cc1ccc(Cl)cc1,-28.2%
20,COc1ccc(S(=O)(=O)N2CCOCC2)cc1NC(=O)COc1ccccc1,-8.66%
